Measured values from ChEMBL document CHEMBL1134358, “Cyclic ketone inhibitors of the cysteine protease cathepsin K” (J Med Chem, 2001).

Key:
[1] = target: T1, Cathepsin K (Homo sapiens) (UniProt P43235); assay: (§1) Inhibitory activity tested against human Cathepsin K
T1 sequence (whole entry): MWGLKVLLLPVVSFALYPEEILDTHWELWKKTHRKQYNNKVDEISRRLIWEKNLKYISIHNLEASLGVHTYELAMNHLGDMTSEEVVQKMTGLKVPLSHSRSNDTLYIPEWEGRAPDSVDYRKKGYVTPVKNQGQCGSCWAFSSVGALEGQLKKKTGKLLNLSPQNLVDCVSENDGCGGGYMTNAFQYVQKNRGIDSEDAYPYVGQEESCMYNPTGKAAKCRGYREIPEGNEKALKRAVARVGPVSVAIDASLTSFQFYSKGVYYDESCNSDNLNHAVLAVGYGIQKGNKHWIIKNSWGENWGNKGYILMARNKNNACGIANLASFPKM

Cathepsin K [2] = target: T2, Cathepsin K (Homo sapiens, UniProt P43235); assay: In vitro inhibition of human Cathepsin K.; conditions: read-out: Ki app
T2 sequence (P43235 whole entry): T1 sequence (whole entry)

Cathepsin S = Cathepsin S (Homo sapiens, UniProt P25774); assay: Inhibition of human Cathepsin S; conditions: read-out: Ki app
How it was run: (§2)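 Fluorogenic AMC-substrate assay in 100 mM acetate, 20 mM cysteine, 5 mM EDTA, pH 5.5, with 10% final DMSO. […] Apparent Ki values were determined.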

Procathepsin L = Procathepsin L (Homo sapiens, UniProt P07711); assay: Inhibition of human Cathepsin L; conditions: read-out: Ki app
Cathepsin B = Cathepsin B (Homo sapiens, UniProt P07858); assay: Inhibitory activity tested against human Cathepsin B; conditions: read-out: Ki app; how it was run: as §2
Cathepsin K [3] = target: T2, Cathepsin K; assay: as §1

Chain of Cathepsin S (P25774 whole entry): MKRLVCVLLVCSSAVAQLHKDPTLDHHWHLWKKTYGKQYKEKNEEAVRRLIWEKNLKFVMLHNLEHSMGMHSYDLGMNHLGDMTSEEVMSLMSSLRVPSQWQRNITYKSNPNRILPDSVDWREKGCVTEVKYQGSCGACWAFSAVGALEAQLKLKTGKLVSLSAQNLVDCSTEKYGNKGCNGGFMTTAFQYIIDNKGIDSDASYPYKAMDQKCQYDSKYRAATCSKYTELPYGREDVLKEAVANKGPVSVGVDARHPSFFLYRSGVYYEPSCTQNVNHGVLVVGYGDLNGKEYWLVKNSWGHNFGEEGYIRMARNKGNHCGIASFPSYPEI
Chain of Procathepsin L (P07711 whole entry): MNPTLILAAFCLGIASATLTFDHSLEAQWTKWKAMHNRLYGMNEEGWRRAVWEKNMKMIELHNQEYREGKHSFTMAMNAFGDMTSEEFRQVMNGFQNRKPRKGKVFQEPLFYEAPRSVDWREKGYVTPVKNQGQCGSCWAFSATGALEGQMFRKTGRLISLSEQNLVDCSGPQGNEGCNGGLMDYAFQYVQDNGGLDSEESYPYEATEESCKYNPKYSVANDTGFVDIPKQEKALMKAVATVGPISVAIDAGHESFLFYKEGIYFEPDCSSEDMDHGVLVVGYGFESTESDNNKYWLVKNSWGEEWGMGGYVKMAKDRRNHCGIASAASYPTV

Row | K inact/I [1] [M⁻¹ s⁻¹] | Ki (Cathepsin K [2]) [nM] | Ki (Cathepsin S) [nM] | Ki (Procathepsin L) [nM] | Ki (Cathepsin B) [nM] | Ki (Cathepsin K [3]) [nM] | SMILES
1 | – | 230 | – | – | – | – | CC(=O)N1CCC(NC(=O)[C@H](CC(C)C)NC(=O)OCc2ccccc2)C(=O)C1 (stereo not given in full)
2 | – | – | 310 | 2600 | > 10000 | – | CC(C)C[C@H](NC(=O)OCc1ccccc1)C(=O)NC1COCC1=O (stereo not given in full)
3 | – | > 1000 | > 1000 | > 1000 | – | – | CC(C)C[C@H](NC(=O)OCc1ccccc1)C(=O)NC1CCOCC1O (stereo not given in full)
4 | – | > 10000 | > 10000 | > 10000 | > 10000 | – | CC(C)C[C@H](NC(=O)OCc1ccccc1)C(=O)NC1CCCC1=O (stereo not given in full)
5 | – | > 10000 | > 10000 | > 10000 | > 10000 | – | CC(C)C[C@H](NC(=O)OCc1ccccc1)C(=O)NC1CCCCC1=O (stereo not given in full)
6 | – | > 1000 | > 1000 | > 1000 | – | – | CC(C)C[C@H](NC(=O)OCc1ccccc1)C(=O)NC1COCC1O (stereo not given in full)
7 | – | 150 | 530 | – | > 10000 | – | CC(C)C[C@H](NC(=O)OCc1ccccc1)C(=O)NC1CCOCC1=O (stereo not given in full)
8 | – | 250 | 480 | 580 | – | – | CC(=O)N1CC(=O)C(NC(=O)[C@H](CC(C)C)NC(=O)OCc2ccccc2)C1 (stereo not given in full)

Second part, the compound before the results:

Row | SMILES | K inact/I [1] [M⁻¹ s⁻¹] | Ki (Cathepsin K [2]) [nM] | Ki (Cathepsin S) [nM] | Ki (Procathepsin L) [nM] | Ki (Cathepsin B) [nM] | Ki (Cathepsin K [3]) [nM]
9 | CCCOC[C@@H](O)[C@H](CC(C)C)NC(=O)[C@H](CC(C)C)NC(=O)OCc1ccccc1 | 4100 | – | – | – | – | –
10 | CC(C)C[C@H](NC(=O)OCc1ccccc1)C(=O)NC1CN(C(=O)[C@H](CC(C)C)N(C)C(=O)OCc2ccccc2)CC1=O (stereo not given in full) | – | 0.6 | – | – | – | –
11 | CC(C)C[C@H](NC(=O)OCc1ccccc1)C(=O)NC1CCN(C(=O)[C@H](CC(C)C)NC(=O)OCc2ccccc2)CC1=O (stereo not given in full) | – | – | 8 | – | – | –
12 | CN[C@@H](CC(C)C)C(=O)N1CC(=O)[C@@H](NC(=O)[C@H](CC(C)C)NC(=O)OCc2ccccc2)C1 | – | 77 | 290 | 400 | 7300 | –
13 | CC(C)C[C@@H](CN1CC(=O)C(NC(=O)[C@H](CC(C)C)NC(=O)c2ccc3cccnc3c2)C1)NC(=O)OCc1ccccc1 (stereo not given in full) | – | 1.6 | – | – | 46 | –
14 | COCC(=O)[C@H](CC(C)C)NC(=O)[C@H](CC(C)C)NC(=O)OCc1ccccc1 | – | – | – | – | – | 80
15 | CC(C)C[C@H](NC(=O)c1cc2ccccc2s1)C(=O)NC1COCCC1=O (stereo not given in full) | – | – | – | – | – | 560
16 | CC(C)C[C@H](NC(=O)OCc1ccccc1)C(=O)NC1CN(C(=O)[C@H](CC(C)C)NC(=O)OCc2ccccc2)CC1=O (stereo not given in full) | – | – | 90 | – | – | –
17 | COCC(=O)[C@H](C)NC(=O)[C@H](CC(C)C)NC(=O)OCc1ccccc1 | – | – | – | – | > 1000 | –
18 | CC(C)C[C@H](NC(=O)c1ccc2ccccc2n1)C(=O)NC1COCC1=O (stereo not given in full) | – | – | 1100 | 250 | 7800 | –
19 | CC(C)C[C@H](NC(=O)c1cc2ccccc2s1)C(=O)NC1CCOCC1=O (stereo not given in full) | – | – | – | – | – | 11
20 | CC(C)C[C@@H](C(=O)NC1CN(C(=O)[C@H](CC(C)C)N(C)C(=O)OCc2ccccc2)CC1=O)N(C)C(=O)OCc1ccccc1 (stereo not given in full) | – | 180 | 51 | – | 2600 | –
21 | CC(C)C[C@H](NC(=O)OCc1ccccc1)C(=O)NC1CCN(C(=O)[C@H](CC(C)C)N(C)C(=O)OCc2ccccc2)CC1=O (stereo not given in full) | – | 1.9 | – | – | – | –
